According to ChEMBL document CHEMBL5303300, “EUbOPEN Chemogenomics Library - Multiplex” (2023):
Several values for one entry are separate records, joined by “and”; a condition that tells them apart may be missing. Equal values may be shown once.

Experiments:
HEK-293T = experiment: Multiplex assay against HEK293T; format: toxicity, cell-based; conditions: human, number of replicates 2
How it was run: (§1)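 Phenotypes for tubulin, mitochondrial mass and membrane permeability are expressed as per cents of healthy-nucleus cells. Cells were stained live at seeding with Hoechst33342, BioTracker Green Microtubule Cytoskeleton Dye, MitoTracker Red and Annexin V Alexa Fluor 680, then imaged after compound addition on a CQ1 microscope at 37°C and 5% CO2. Machine-learning gating in CellPathfinder separated Hoechst high-intensity objects from normal cells, divided normal cells by nuclear state (healthy, pyknosed, fragmented) and divided pyknosed cells into mitotic or apoptotic.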

Fibroblast = experiment: Multiplex assay against human fibroblast; format: toxicity, cell-based; conditions: number of replicates 2; how it was run: as §1
[1] = 24 h, 10 µM, compound concentration 10 uM
[2] = 48 h, 1 µM, compound concentration 1 uM
[3] = 48 h, 10 µM, compound concentration 10 uM
[4] = 12 h, 1 µM, compound concentration 1 uM
[5] = 12 h, 10 µM, compound concentration 10 uM
[6] = 24 h, 1 µM, compound concentration 1 uM

CCc1ncnc(N2CCN(C(C)=O)CC2)c1C#Cc1ccc(N)nc1.Cl.Cl
Population Membrane Permeable-Phenotype (%) (HEK-293T; [1]): 2% and 1% | Population Mitochondria Different-Phenotype (%) (HEK-293T; [1]): 57% and 64% | Population Mitotic Cells (%) (HEK-293T; [1]): 27% and 39% | Population Normal (%) (HEK-293T; [1]): 85% | Population Pyknosed Nuclei (%) (HEK-293T; [1]): 18% | Population Tubulin-Different-Phenotype (%) (HEK-293T; [1]): 79% and 82% | Total Cell Count (HEK-293T; [1]): 233 and 255 | Population Apoptotic (%) (HEK-293T; [2]): 71% and 74% | Population Fragmented Nuclei (%) (HEK-293T; [2]): 14% and 9% | Population Healthy Nuclei (%) (HEK-293T; [2]): 63% and 76% | Population Hoechst High Intensity Objects (%) (HEK-293T; [2]): 20% and 31% | Population Membrane Permeable-Phenotype (%) (HEK-293T; [2]): 1% and 3% | Population Mitochondria Different-Phenotype (%) (HEK-293T; [2]): 37% and 25% | Population Mitotic Cells (%) (HEK-293T; [2]): 28% and 25% | Population Normal (%) (HEK-293T; [2]): 79% and 68% | Population Pyknosed Nuclei (%) (HEK-293T; [2]): 21% and 14% | Population Tubulin-Different-Phenotype (%) (HEK-293T; [2]): 72% and 67% | Total Cell Count (HEK-293T; [2]): 307 and 445 | Population Apoptotic (%) (HEK-293T; [3]): 65% and 57% | Population Fragmented Nuclei (%) (HEK-293T; [3]): 7% | Population Healthy Nuclei (%) (HEK-293T; [3]): 72% and 73% | Population Hoechst High Intensity Objects (%) (HEK-293T; [3]): 23% and 14% | Population Membrane Permeable-Phenotype (%) (HEK-293T; [3]): 0% | Population Mitochondria Different-Phenotype (%) (HEK-293T; [3]): 46% and 63% | Population Mitotic Cells (%) (HEK-293T; [3]): 34% and 42% | Population Normal (%) (HEK-293T; [3]): 76% and 85% | Population Pyknosed Nuclei (%) (HEK-293T; [3]): 20% and 19% | Population Tubulin-Different-Phenotype (%) (HEK-293T; [3]): 80% and 73% | Total Cell Count (HEK-293T; [3]): 260 and 244 | Population Apoptotic (%) (Fibroblast; [4]): 39% and 41% | Population Fragmented Nuclei (%) (Fibroblast; [4]): 26% and 16% | Population Healthy Nuclei (%) (Fibroblast; [4]): 48% and 55% | Population Hoechst High Intensity Objects (%) (Fibroblast; [4]): 0% | Population Membrane Permeable-Phenotype (%) (Fibroblast; [4]): 8% and 9% | Population Mitochondria Different-Phenotype (%) (Fibroblast; [4]): 1% and 2% | Population Mitotic Cells (%) (Fibroblast; [4]): 60% and 58% | Population Normal (%) (Fibroblast; [4]): 99% | Population Pyknosed Nuclei (%) (Fibroblast; [4]): 24% and 28% | Population Tubulin-Different-Phenotype (%) (Fibroblast; [4]): 20% and 15% | Total Cell Count (Fibroblast; [4]): 278 and 215 | Population Apoptotic (%) (Fibroblast; [5]): 47% | Population Fragmented Nuclei (%) (Fibroblast; [5]): 19% and 25% | Population Healthy Nuclei (%) (Fibroblast; [5]): 53% and 54% | Population Hoechst High Intensity Objects (%) (Fibroblast; [5]): 0% | Population Membrane Permeable-Phenotype (%) (Fibroblast; [5]): 4% and 8% | Population Mitochondria Different-Phenotype (%) (Fibroblast; [5]): 4% and 0% | Population Mitotic Cells (%) (Fibroblast; [5]): 52% | Population Normal (%) (Fibroblast; [5]): 100% | Population Pyknosed Nuclei (%) (Fibroblast; [5]): 26% and 19% | Population Tubulin-Different-Phenotype (%) (Fibroblast; [5]): 41% and 42% | Total Cell Count (Fibroblast; [5]): 180 and 245 | Population Apoptotic (%) (Fibroblast; [6]): 53% and 46% | Population Fragmented Nuclei (%) (Fibroblast; [6]): 28% and 10% | Population Healthy Nuclei (%) (Fibroblast; [6]): 46% and 64% | Population Hoechst High Intensity Objects (%) (Fibroblast; [6]): 1% and 0% | Population Membrane Permeable-Phenotype (%) (Fibroblast; [6]): 12% and 4% | Population Mitochondria Different-Phenotype (%) (Fibroblast; [6]): 0% and 1% | Population Mitotic Cells (%) (Fibroblast; [6]): 46% and 53% | Population Normal (%) (Fibroblast; [6]): 98% and 99% | Population Pyknosed Nuclei (%) (Fibroblast; [6]): 25% and 24% | Population Tubulin-Different-Phenotype (%) (Fibroblast; [6]): 12% and 9% | Total Cell Count (Fibroblast; [6]): 259 and 210 | Population Apoptotic (%) (Fibroblast; [1]): 65% and 63% | Population Fragmented Nuclei (%) (Fibroblast; [1]): 18% and 31% | Population Healthy Nuclei (%) (Fibroblast; [1]): 51% and 55% | Population Hoechst High Intensity Objects (%) (Fibroblast; [1]): 0% | Population Membrane Permeable-Phenotype (%) (Fibroblast; [1]): 4% and 6% | Population Mitochondria Different-Phenotype (%) (Fibroblast; [1]): 5% and 0% | Population Mitotic Cells (%) (Fibroblast; [1]): 34% and 36% | Population Normal (%) (Fibroblast; [1]): 100% and 99% | Population Pyknosed Nuclei (%) (Fibroblast; [1]): 29% and 12% | Population Tubulin-Different-Phenotype (%) (Fibroblast; [1]): 37% and 27% | Total Cell Count (Fibroblast; [1]): 176 and 264 | Population Apoptotic (%) (Fibroblast; [2]): 48% and 54% | Population Fragmented Nuclei (%) (Fibroblast; [2]): 28% and 14% | Population Healthy Nuclei (%) (Fibroblast; [2]): 58% and 75% | Population Hoechst High Intensity Objects (%) (Fibroblast; [2]): 1% and 0% | Population Membrane Permeable-Phenotype (%) (Fibroblast; [2]): 5% and 6% | Population Mitochondria Different-Phenotype (%) (Fibroblast; [2]): 0% | Population Mitotic Cells (%) (Fibroblast; [2]): 51% and 45% | Population Normal (%) (Fibroblast; [2]): 98% and 99% | Population Pyknosed Nuclei (%) (Fibroblast; [2]): 12% and 10% | Population Tubulin-Different-Phenotype (%) (Fibroblast; [2]): 10% and 7% | Total Cell Count (Fibroblast; [2]): 259 and 219 | Population Apoptotic (%) (Fibroblast; [3]): 62% and 68% | Population Fragmented Nuclei (%) (Fibroblast; [3]): 13% and 21% | Population Healthy Nuclei (%) (Fibroblast; [3]): 63% and 67% | Population Hoechst High Intensity Objects (%) (Fibroblast; [3]): 0% | Population Membrane Permeable-Phenotype (%) (Fibroblast; [3]): 5% and 1% | Population Mitochondria Different-Phenotype (%) (Fibroblast; [3]): 8% and 0% | Population Mitotic Cells (%) (Fibroblast; [3]): 37% and 32% | Population Normal (%) (Fibroblast; [3]): 100% | Population Pyknosed Nuclei (%) (Fibroblast; [3]): 22% and 10% | Population Tubulin-Different-Phenotype (%) (Fibroblast; [3]): 36% and 25% | Total Cell Count (Fibroblast; [3]): 163 and 231
